Experimental data published in ChEMBL document CHEMBL4627300, “Discovery of 1,8-naphthyridin-2-one derivative as a potent and selective sphingomyelin synthase 2 inhibitor” (Bioorg Med Chem, 2020).
Values after ≈ are worked out from the molar mass of the structure shown. Active and inactive are the calls of the source. The rule behind the calls is not given here.

Columns and labels:
[1] = target: T1, Phosphatidylcholine:ceramide cholinephosphotransferase 2 (Homo sapiens, UniProt Q8NHU3); assay: Inhibition of human recombinant C-terminal FLAG-tagged SMS2 expressed in Freestyle293 cell membrane using C14-phosphatidylcholineD72 and C17-ceramide pre-incubated for 60 mins followed by incubation with substrate for 30 mins measured by RapidFire/MS assay
T1 sequence (Q8NHU3 whole entry): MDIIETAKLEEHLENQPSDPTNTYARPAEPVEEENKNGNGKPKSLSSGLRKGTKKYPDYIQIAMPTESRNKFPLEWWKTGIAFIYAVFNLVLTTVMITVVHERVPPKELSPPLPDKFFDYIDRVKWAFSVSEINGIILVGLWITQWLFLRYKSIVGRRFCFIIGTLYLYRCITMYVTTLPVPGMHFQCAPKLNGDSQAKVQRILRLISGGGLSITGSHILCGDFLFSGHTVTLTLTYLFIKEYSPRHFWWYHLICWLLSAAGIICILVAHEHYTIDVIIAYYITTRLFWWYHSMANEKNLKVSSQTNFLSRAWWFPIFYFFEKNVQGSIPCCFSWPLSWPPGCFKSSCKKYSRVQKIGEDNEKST
Method in brief: (§1)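 C-terminal FLAG-tagged full-length SMS (human SMS1, mouse SMS2, human SMS2) transiently expressed in FreeStyle293 cells for 2 days; total membranes isolated by ultracentrifugation. Enzyme (30 µg/mL) preincubated 60 min with compound, then reacted 30 min at room temperature. Buffer: KCl, 0.1% BSA, 0.03% NP-40 substitute, 1 mM DTT, 10% DMSO. Substrates: 50 µM C14-PC-D72 and 1 µM C17-ceramide. Stopped with 2-propanol/formic acid containing C17-SM internal standard. Product C17-SM-d13 measured by RapidFire SPE and positive SRM MS. % inhibition calculated from peak area ratios against vehicle and no-reaction controls.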

[2] = target: T2, Phosphatidylcholine:ceramide cholinephosphotransferase 2 (Mus musculus, UniProt Q9D4B1); assay: Inhibition of mouse recombinant C-terminal FLAG-tagged SMS2 expressed in mammalian expression system using C14-phosphatidylcholineD72 and C17-ceramide pre-incubated for 60 mins followed by incubation with substrate for 30 mins measured by RapidFire/MS assay; method in brief: as §1
T2 sequence (Q9D4B1 whole entry): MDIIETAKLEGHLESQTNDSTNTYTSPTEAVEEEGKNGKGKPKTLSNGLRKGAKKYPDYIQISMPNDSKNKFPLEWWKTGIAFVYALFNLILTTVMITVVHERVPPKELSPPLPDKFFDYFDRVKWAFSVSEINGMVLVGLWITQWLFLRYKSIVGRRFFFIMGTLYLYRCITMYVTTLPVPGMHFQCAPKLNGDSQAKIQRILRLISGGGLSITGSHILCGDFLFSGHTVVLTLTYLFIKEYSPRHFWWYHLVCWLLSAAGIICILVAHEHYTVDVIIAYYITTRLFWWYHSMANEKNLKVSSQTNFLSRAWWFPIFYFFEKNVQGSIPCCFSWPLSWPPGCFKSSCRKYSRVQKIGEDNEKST

[3] = target: T3, Phosphatidylcholine:ceramide cholinephosphotransferase 1 (Homo sapiens, UniProt Q86VZ5); assay: Inhibition of human recombinant C-terminal FLAG-tagged SMS1 expressed in mammalian expression system using C14-phosphatidylcholineD72 and C17-ceramide pre-incubated for 60 mins followed by incubation with substrate for 30 mins measured by RapidFire/MS assay; method in brief: as §1
T3 sequence (Q86VZ5 whole entry): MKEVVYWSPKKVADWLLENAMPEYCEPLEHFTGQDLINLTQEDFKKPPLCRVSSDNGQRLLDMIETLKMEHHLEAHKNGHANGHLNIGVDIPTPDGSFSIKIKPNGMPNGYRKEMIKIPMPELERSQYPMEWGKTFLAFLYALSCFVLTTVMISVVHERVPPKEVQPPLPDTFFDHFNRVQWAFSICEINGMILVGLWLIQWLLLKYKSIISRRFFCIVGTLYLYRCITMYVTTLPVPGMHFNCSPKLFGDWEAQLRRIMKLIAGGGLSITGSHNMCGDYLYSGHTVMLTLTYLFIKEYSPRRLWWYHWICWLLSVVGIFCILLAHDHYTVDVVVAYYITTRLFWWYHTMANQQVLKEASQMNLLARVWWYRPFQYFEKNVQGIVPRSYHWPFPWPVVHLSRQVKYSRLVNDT

[4] = Permeability of compound in buffer solution at pH 7.4 by PAMPA method; assay type: ADME; conditions: read-out: permeability
Method in brief: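 Membrane permeability measured at pH 7.4.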

[5] = Aqueous solubility of DMSO dissolved compound in buffer solution at pH 6.8 by LC-MS/MS analysis; assay type: physicochemical
Method in brief: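 Compound in DMSO added to aqueous buffer at pH 6.8 and incubated. Precipitate removed by filter-plate filtration; dissolved compound in filtrate quantified by LC/MS/MS.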

[6] = Inhibition of SMS (unknown origin); design: species or system Homo sapiens
[7] = Cmax in KK-AY/Ta mouse at 100 mg/kg, po; assay type: ADME, organism-based; design: dose 100 mg/kg, route oral; conditions: in vivo
Method in brief: (§2)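 Single 100 mg/kg dose given orally or subcutaneously to KK-Ay/Ta mice. Plasma drug concentration followed to 24 h. […] MRT is the mean residence time.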

[8] = Drug concentration in KK-AY/Ta mouse at 100 mg/kg, sc measured upto 24 hrs; assay type: ADME, organism-based; conditions: in vivo, read-out: Drug uptake; method in brief: as §2
[9] = Cmax in KK-AY/Ta mouse at 100 mg/kg, sc; assay type: ADME, organism-based; design: dose 100 mg/kg, route subcutaneous; conditions: in vivo; method in brief: as §2
[10] = Drug concentration in KK-AY/Ta mouse at 100 mg/kg, po measured upto 24 hrs; assay type: ADME, organism-based; conditions: in vivo, read-out: Drug uptake; method in brief: as §2
[11] = Tmax in KK-AY/Ta mouse at 100 mg/kg, po; assay type: ADME, organism-based; conditions: in vivo; method in brief: as §2
[12] = Tmax in KK-AY/Ta mouse at 100 mg/kg, sc; assay type: ADME, organism-based; conditions: in vivo; method in brief: as §2
[13] = AUC (0 to 24 hrs) in KK-AY/Ta mouse at 100 mg/kg, po; assay type: ADME, organism-based; design: dose 100 mg/kg, time < 24 hr, route oral; conditions: in vivo; method in brief: as §2
[14] = AUC (0 to 24 hrs) in KK-AY/Ta mouse at 100 mg/kg, sc; assay type: ADME, organism-based; design: time < 24 hr, dose 100 mg/kg, route subcutaneous; conditions: in vivo; method in brief: as §2
[15] = MRT in KK-AY/Ta mouse at 100 mg/kg, po; assay type: ADME, organism-based; conditions: in vivo; method in brief: as §2
[16] = MRT in KK-AY/Ta mouse at 100 mg/kg, sc; assay type: ADME, organism-based; conditions: in vivo; method in brief: as §2
[17] = tested on: Mus musculus; assay: In vivo inhibition of SMS2 in KK-AY/Ta mouse assessed as decrease in hepatic SM (22:00) levels at 100 mg/kg, sc qd for 7 days measured after last dosing by LC/MS analysis; assay type: functional, organism-based
Method in brief: (§3)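 Male KK-Ay/Ta mice, 10 weeks old, dosed orally or subcutaneously once or twice daily for 7 days; vehicle-treated controls. Livers removed under anesthesia the morning after the last dose. Tissue homogenized in isopropanol (100 mg/mL) by ball-mill and centrifuged; supernatant SM (22:0) measured by reverse-phase LC/MS.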

[18] = tested on: Mus musculus; assay: In vivo inhibition of SMS2 in KK-AY/Ta mouse assessed as decrease in hepatic SM (22:00) levels at 200 mg/kg, sc bid for 7 days measured after last dosing by LC/MS analysis; assay type: functional, organism-based; method in brief: as §3
[19] = tested on: Mus musculus; assay: In vivo inhibition of SMS2 in KK-AY/Ta mouse assessed as decrease in hepatic SM (22:00) levels at 100 mg/kg, po qd for 7 days measured after last dosing by LC/MS analysis; assay type: functional, organism-based; method in brief: as §3
[20] = tested on: Mus musculus; assay: In vivo inhibition of SMS2 in KK-AY/Ta mouse assessed as decrease in hepatic SM (22:00) levels at 200 mg/kg, po bid for 7 days measured after last dosing by LC/MS analysis; assay type: functional, organism-based; method in brief: as §3

| SMILES | IC50 [1] | IC50 [2] | IC50 [3] | Papp [4] | solubility kinetic [5] | further results |
| --- | --- | --- | --- | --- | --- | --- |
| CC(C)CCOc1c(C(=O)N(C)Cc2cc(C(F)(F)F)cc(C(F)(F)F)c2)c(=O)n(C)c2ccccc12 | 350 nM | 260 nM | > 100 µM |  |  |  |
| COc1cc(CN(C)C(=O)c2c(OCCCC3CCN(C(=O)OC4(C)CC4)CC3)c3cccnc3n(C)c2=O)cc(OC)c1 | 300 nM | 14 nM | 18 µM | 20 ×10⁻⁶ cm/s | 16 µg/mL (≈ 26.4 µM) |  |
| CN(Cc1cc(C(F)(F)F)cc(C(F)(F)F)c1)C(=O)c1c(OCCCc2ccccc2)c2ccccc2n(C)c1=O | 210 nM | 120 nM | 14 µM |  |  |  |
| CCOc1cc(CN(C)C(=O)c2c(OCCCC3CCN(C(=O)OC(C)(C)C)CC3)c3ccccc3n(C)c2=O)cc(OCC)c1 | 380 nM | 51 nM | 15 µM | 27.5 ×10⁻⁶ cm/s | < 0.08 µg/mL |  |
| CN(Cc1cc(C(F)(F)F)cc(C(F)(F)F)c1)C(=O)c1c(N2CCCCC2)c2ccccc2n(C)c1=O | 11000 nM |  | > 100 µM |  |  |  |
| COc1cc(CN(C)C(=O)c2c(OCCCC3CCN(C(=O)OC(C)(C)C)CC3)c3cccnc3n(C)c2=O)cc(OC)c1 | 130 nM | 32 nM | 10 µM | 24.1 ×10⁻⁶ cm/s | 7.3 µg/mL (≈ 12 µM) |  |
| CN(Cc1cc(C(F)(F)F)cc(C(F)(F)F)c1)C(=O)c1c(N2CCC(OCc3ccccc3)C2)c2ccccc2n(C)c1=O (centres undefined) | 610 nM | 660 nM | 15 µM |  |  |  |
| COc1cc(CN(C)C(=O)c2c(OCCCC3CCN(C(=O)OC(C)(C)C)CC3)c3cnccc3n(C)c2=O)cc(OC)c1 | 1600 nM | 340 nM | > 100 µM | 26 ×10⁻⁶ cm/s | 33 µg/mL (≈ 54.2 µM) |  |
| CN(Cc1cc(C(F)(F)F)cc(C(F)(F)F)c1)C(=O)c1c(OCCCC2CCN(C(=O)OC(C)(C)C)CC2)c2ccccc2n(C)c1=O | 30 nM | 7.7 nM | 3.4 µM | 1.1 ×10⁻⁶ cm/s | < 0.16 µg/mL |  |
| S=C(S)OC1C[C@H]2C[C@@H]1[C@H]1CCC[C@@H]21 (some centres undefined) |  |  |  |  |  | IC50 [6]: > 100 µM |
| CN(Cc1cc(C(F)(F)F)cc(C(F)(F)F)c1)C(=O)c1c(OCCCC2CCCCC2)c2ccccc2n(C)c1=O | 480 nM | 190 nM | 14 µM |  |  |  |
| CN(Cc1cc(C(F)(F)F)cc(C(F)(F)F)c1)C(=O)c1c(OCCCC(F)(F)F)c2ccccc2n(C)c1=O | 120 nM | 240 nM | 25 µM |  |  |  |
| CCCOc1c(C(=O)N(C)Cc2cc(C(F)(F)F)cc(C(F)(F)F)c2)c(=O)n(C)c2ccccc12 | 2100 nM |  | > 100 µM |  |  |  |
| CN(Cc1cc(C(F)(F)F)cc(C(F)(F)F)c1)C(=O)c1c(OCCCC2CCN(C(=O)OC3(C)CC3)CC2)c2cccnc2n(C)c1=O | 47 nM | 3 nM | 0.85 µM | 72.1 ×10⁻⁶ cm/s | < 0.3 µg/mL |  |
| COc1cc(CN(C)C(=O)c2c(OCCCC3CCN(C(=O)OC(C)(C)C)CC3)c3ccccc3n(C)c2=O)cc(OC)c1 | 91 nM | 19 nM | 19 µM | 29.5 ×10⁻⁶ cm/s | 1.8 µg/mL (≈ 2.96 µM) |  |
| COc1cc(CN(C)C(=O)c2c(OCCCC3CCN(C(=O)OC4(C)CC4)CC3)c3cccnc3n(C)c2=O)cc(C(F)(F)F)c1 | 45 nM | 2.2 nM | 2.4 µM | 42.4 ×10⁻⁶ cm/s | 0.79 µg/mL (≈ 1.23 µM) | Cmax [7]: 6500 ng/mL; concentration at 24 h [8]: 230 ng/mL; Cmax [9]: 700 ng/mL; concentration at 24 h [10]: 7 ng/mL; Tmax [11]: 49.8 min; Tmax [12]: 8 h; AUC(0-t) at 24 h [13]: 18000 ng·h/mL; AUC(0-t) at 24 h [14]: 12000 ng·h/mL; MRT [15]: 3 h; MRT [16]: 9.4 h; inhibition [17]: Active; inhibition [18]: Active; inhibition [19]: inactive; inhibition [20]: inactive |
| CN(Cc1cc(C(F)(F)F)cc(C(F)(F)F)c1)C(=O)c1c(N2CCCC2)c2ccccc2n(C)c1=O |  | 1100 nM | > 100 µM |  |  |  |
| CN(Cc1cc(C(F)(F)F)cc(C(F)(F)F)c1)C(=O)c1c(OCCOCc2ccccc2)c2ccccc2n(C)c1=O | 380 nM | 590 nM | 22 µM |  |  |  |
